The nature of data set [1]: Antiviral activity against Influenza A virus (A/Vietnam/1194/2004(H5N1)) infected in MDCK cells assessed as inhibition of viral replication after 2 to 3 days by crystal violet staining-based plaque reduction assay. The format is functional, cell-based.
Data set [2] is described as follows: Cytotoxicity against MDCK cells after 72 hrs by MTT assay. Format: cell-based, Canis lupus familiaris. The conditions noted are these: dog. Put shortly: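 Uninfected MDCK cells were assayed by MTT. CC50 is the concentration causing 50% cell death. Values are the average of three separate experiments.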
Data set [3] can be described thus: Selectivity index, ratio of CC50 for MDCK cells to IC50 for Influenza A virus (A/Vietnam/1194/2004(H5N1)). Format: functional.
Data set [4] has as its target Neuraminidase (Influenza A virus) (UniProt B4URF0). The data set can be described thus: Inhibition of Influenza A virus H5N1 neuraminidase up to 20 ug/ml by fluorescence spectrophotometric analysis.
Data set [5] in a line: cells. Format: functional, Influenza A virus (A/Vietnam/1194/2004(H5N1)). Particulars: Influenza A virus, MDCK, 2 h.
The nature of data set [6]: cells. Particulars: Influenza A virus, MDCK, 2 h. Format: functional, Influenza A virus (A/Vietnam/1194/2004(H5N1)). The source holds these as a separate data set.
For data set [7], the system named is Influenza A virus. The data set is described as follows: Inhibition of Influenza A virus H5N1 hemagglutinin adsorption to chicken RBC at 100 ug/ml by two-fold dilution method. In a few lines: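 Hemagglutination inhibition assay using H5 standard antigen and antiserum. Compounds were tested in serial 2-fold dilutions from 100 to 0.098 µg/ml.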

SMILES strings stand for the structures. The source made the active and inactive calls. No cut-off for these calls is given here.

Neuraminidase (Influenza A virus), sequence (B4URF0 as listed by the source): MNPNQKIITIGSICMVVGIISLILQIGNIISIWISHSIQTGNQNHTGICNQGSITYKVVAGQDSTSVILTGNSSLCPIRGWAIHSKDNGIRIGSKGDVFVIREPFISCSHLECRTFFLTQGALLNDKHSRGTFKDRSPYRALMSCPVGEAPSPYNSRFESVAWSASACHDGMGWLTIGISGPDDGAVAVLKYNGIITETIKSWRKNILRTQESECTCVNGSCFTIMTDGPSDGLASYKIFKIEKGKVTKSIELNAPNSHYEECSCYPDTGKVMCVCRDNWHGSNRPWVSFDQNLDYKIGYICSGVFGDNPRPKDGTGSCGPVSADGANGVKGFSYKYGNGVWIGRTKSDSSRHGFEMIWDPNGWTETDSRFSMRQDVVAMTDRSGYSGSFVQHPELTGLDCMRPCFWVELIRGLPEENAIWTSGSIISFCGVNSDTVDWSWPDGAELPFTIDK

Take `NC12CC3CC(CC(C3)C1)C2` [AMANTADINE]: the half-inhibitory concentration (IC50) in data set [1] worked out at 10.8 µM. Besides, the midpoint of cytotoxicity in data set [2], the CC50 at 72 h, lay at 219 µM. Also, the “Ratio CC50/IC50” value in data set [3] is 20.27.

Consider `OCc1ccc(O)c(O)c1`, for which the half-inhibitory concentration (IC50) in data set [1] amounted to 1.78 µM. In data set [2], this compound gave a CC50 at 72 h greater than 143 µM. The “Ratio CC50/IC50” value in data set [3] was greater than 80.15. In addition, the inhibition entry in data set [4] and in data set [7] was “inactive” in each case. Also, the inhibition at 30 µM stood at 100% in data set [5] and 20% in data set [6].

For `CCOC(=O)c1ccc(O)c(O)c1`, the IC50 in data set [1] stood at 16.1 µM. For the same compound, the CC50 at 72 h in data set [2] is greater than 170 µM. The “Ratio CC50/IC50” value in data set [3] is greater than 10.55.

Take `CCOC(=O)Cc1ccc(O)c(O)c1`: the IC50 in data set [1] is 16.9 µM. For the same compound, the CC50 at 72 h in data set [2] was greater than 159 µM. Further, the “Ratio CC50/IC50” value in data set [3] is listed as greater than 9.41.

`COC(=O)Cc1ccc(OC)c(OC)c1` showed a cytotoxic concentration (CC50) at 72 h in data set [2] greater than 159 µM.

As to `COC(=O)CCc1ccc(O)c(O)c1`, the IC50 in data set [1] was found to be 23.8 µM. Besides, the CC50 at 72 h in data set [2] is greater than 238 µM. For the same compound, the “Ratio CC50/IC50” value in data set [3] is listed as greater than 10.01.

As to `CC(=O)N[C@H]1[C@H]([C@H](O)[C@H](O)CO)OC(C(=O)O)=C[C@@H]1NC(=N)N` [ZANAMIVIR], in data set [1], the half-inhibitory concentration (IC50) was determined as 0.88 µM. In addition, in data set [2], the half-maximal cytotoxic concentration (CC50) at 72 h was greater than 100 µM. For the same compound, the “Ratio CC50/IC50” value in data set [3] is greater than 113.64.

Regarding `CC(C)OC(=O)Cc1ccc(O)c(O)c1`, the concentration for half-maximal inhibition (IC50) in data set [1] stood at 15.2 µM. This compound had a CC50 at 72 h in data set [2] greater than 149 µM. Further, the “Ratio CC50/IC50” value in data set [3] was greater than 9.77.

As for `COC(=O)[C@H](Cc1ccccc1)NC(=O)c1ccc(O)c(O)c1`, in data set [2], the CC50 at 72 h was greater than 106 µM.

As to `CC(C)OC(=O)CCc1ccc(O)c(O)c1`, in data set [1], the 50% inhibitory concentration (IC50) is 19.5 µM. In addition, in data set [2], the 50% cytotoxic concentration (CC50) at 72 h is greater than 198 µM. The “Ratio CC50/IC50” value in data set [3] is listed as greater than 10.16.

As to `COC(=O)c1ccc(OC)c(OC)c1` [VERATRIC ACID METHYL ESTER], in data set [2], the CC50 at 72 h was greater than 170 µM.

`COC(=O)CCc1ccc(OC)c(OC)c1` registered a cytotoxic concentration (CC50) at 72 h in data set [2] greater than 149 µM.

Consider `COC(=O)[C@H](Cc1ccccc1)NC(=O)Cc1ccc(O)c(O)c1`, for which the half-maximal cytotoxic concentration (CC50) at 72 h in data set [2] is greater than 170 µM.

With `COC(=O)c1ccc(O)c(O)c1` [METHYL PROTOCATECHUATE], the IC50 in data set [1] stood at 18.3 µM. Besides, the CC50 at 72 h in data set [2] is greater than 183 µM. Also, the “Ratio CC50/IC50” value in data set [3] is reported as greater than 10.02.

With `COC(=O)[C@H](CC(C)C)NC(=O)Cc1ccc(O)c(O)c1`, the half-maximal inhibitory concentration (IC50) in data set [1] stood at 41.8 µM. Also, in data set [2], the half-maximal cytotoxic concentration (CC50) at 72 h is greater than 183 µM. The “Ratio CC50/IC50” value in data set [3] was greater than 4.38.

For `CC(C)OC(=O)c1ccc(O)c(O)c1`, the IC50 in data set [1] amounted to 14.9 µM. In addition, the CC50 at 72 h in data set [2] was greater than 159 µM. Moreover, the “Ratio CC50/IC50” value in data set [3] is listed as greater than 10.65. Further, the inhibition result in data set [4] and in data set [7] was “inactive” each time. Moreover, the figures for the inhibition at 30 µM in data set [5] and in data set [6] were greater than 50% and 20%, respectively.

Regarding `COC(=O)[C@H](CC(C)C)NC(=O)c1ccc(O)c(O)c1`, the IC50 in data set [1] came out at 22.2 µM. In data set [2], the half-maximal cytotoxic concentration (CC50) at 72 h is greater than 119 µM. For the same compound, the “Ratio CC50/IC50” value in data set [3] was greater than 5.33. Also, the inhibition entry in data set [4] and in data set [7] was “inactive” throughout. For the same compound, the figures for the inhibition at 30 µM in data set [5] and in data set [6] were greater than 50% and 20%, respectively.

For the compound `CCOC(=O)CCc1ccc(O)c(O)c1`, the IC50 in data set [1] was 21.5 µM. In addition, the CC50 at 72 h in data set [2] is greater than 216 µM. Moreover, the “Ratio CC50/IC50” value in data set [3] is given as greater than 10.08.

As to `COC(=O)Cc1ccc(O)c(O)c1`, the 50% inhibitory concentration (IC50) in data set [1] came to 19.5 µM. Besides, in data set [2], the CC50 at 72 h is greater than 170 µM. The “Ratio CC50/IC50” value in data set [3] is greater than 8.7.

The values above are taken from ChEMBL document CHEMBL3286302, “Design, synthesis and biological evaluation of small molecular polyphenols as entry inhibitors against H(5)N(1)” (Bioorg Med Chem Lett, 2014).
